Test results from PubChem BioAssay AID2152 (The Scripps Research Institute Molecular Screening Center, 2009).
Among all 2,300 compounds or so, about 25 (1%) were called active.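 Rule for the calls: active = mean inhibition over three replicate wells above the hit threshold derived in the earlier primary screen (cut at about 45% in these data); inactive = the rest.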 The sample as a whole holds a higher share of actives than the screen did.

System: Hepatitis C virus core protein (core106 dimerization)
Assay: blockers of core106 self-association – biochemical, TR-FRET, triplicate, confirmation (AID 2152);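 note: 0% = DMSO wells and 100% = unlabelled core106 competitor control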
Conditions: TR-FRET GST-/Flag-core106 dimerization, HTRF; at 5 µM; active compounds read high
Method in brief: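 Material: GST- and Flag-tagged HCV core106 peptides, dimerization via antibody TR-FRET. Medium: HEPES/KF buffer, pH 7.45. Doses: one 5 µM dose, 0.5% DMSO. Times: 4 h incubation, 22.5 °C. Detection: TR-FRET, excitation 340 nm, emission 671 and 617 nm. Measure: percent inhibition from emission ratio. Controls: unlabelled core106 and DMSO wells.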

Compound | inhibition
O=C(OCC(=O)c1ccc(Cl)s1)c1cnccn1 | 1.14% (inactive)
CC(C)C(C)(C#N)NC(=O)CSc1nc2scc(-c3ccco3)c2c(=O)n1-c1ccccc1 (centres undefined) | -0.21% (inactive)
CCCCn1c(SCC(=O)Nc2cc(C)on2)nc2ccccc2c1=O | 54.9% (active)
COc1cc(OC)c(NC(=O)CN(C)S(=O)(=O)c2ccc(-c3ccc(=O)[nH]n3)s2)cc1Cl | -0.24% (inactive)
CC1CCc2sc(C(=O)N/N=C/c3ccc([N+](=O)[O-])cc3)cc2C1 (centres undefined) | -11.5% (inactive)
COc1ccc(CC(=O)OCC(=O)Nc2ncc(Cl)cc2Cl)cc1 | -1.83% (inactive)
CC(C)[C@H](NS(=O)(=O)c1ccccc1)C(=O)OCC(=O)N1N=C(c2ccc(Cl)cc2)CC1c1ccco1 (some centres undefined) | -2.37% (inactive)
COc1cc(-c2cc(C(=O)OCC(=O)Nc3ccc4c(c3)OCO4)c3ccccc3n2)cc(OC)c1OC | 4.02% (inactive)
CC(C)Cn1c(-c2ccccc2)nc(=S)c2c1CCCC2 | 2.05% (inactive)
CCOC(=O)c1ccc(NC(=O)COc2ccc(-n3cnnn3)cc2)cc1 | 3.21% (inactive)
COc1ccc(OC)c(-c2csc(NC(=O)CSc3ccc([N+](=O)[O-])cc3)n2)c1 | -0.57% (inactive)
Cc1cc([N+](=O)[O-])cc2c1NC(c1ccccn1)C1CC=CC21 (centres undefined) | 8.17% (inactive)
COc1ccccc1Nc1ncc(-c2cccs2)s1 | -8.18% (inactive)
Cc1nc2nc(SCC(=O)NCCCN3CCCCCC3)nn2c(C)c1Cc1ccccc1 | 13.3% (inactive)
Cc1ccc(C2CC(=O)N3CN(c4ccc(Br)cc4)CSC3=C2C#N)o1 (centres undefined) | -1.74% (inactive)
COc1cccc(NC(=O)c2cc(-c3ccc(C)o3)nc3ccccc23)c1 | -3.59% (inactive)
C/C=C\C=C/C(=O)Nc1cccc(C2=NOC3(C2)C[C@@H](C(N)=O)N(C(=O)[C@H]2CCC(=O)N2)C3)c1 (some centres undefined) | -14.3% (inactive)
CC1(C)Cc2c(C#N)c(N3CCN(C(=O)c4ccccc4Cl)CC3)nc(-c3ccco3)c2CS1 | 16.3% (inactive)
CCCN(CCC)C(=O)CC(c1ccc(F)cc1)c1ccco1 (centres undefined) | -2.6% (inactive)
COc1ccc(C(=S)N2CCOCC2)cc1OC(=O)c1cc([N+](=O)[O-])c(C)c([N+](=O)[O-])c1 | 3.86% (inactive)
CCN(CC(=O)Nc1ccc(OC)cc1)C(=O)Cc1cccs1 | 6.25% (inactive)
N#C/C(=N\Nc1ccc(S(=O)(=O)N2CCc3ccccc32)cc1)C(N)=S | -0.77% (inactive)
C=CCn1nnc2sc3c(c2c1=O)CCC(C)C3 (centres undefined) | -1.29% (inactive)
CC1CCCCC12NC(=O)N(CC(=O)c1ccc[nH]1)C2=O (centres undefined) | -2.48% (inactive)
O=C(NC(=S)Nc1ccc(-c2ccc(CO)o2)cc1)c1cccs1 | -8.29% (inactive)

Compound | inhibition
COc1ccc(NS(=O)(=O)c2ccc(O)c(NC(=O)c3cc4c(C)nn(-c5ccc(F)cc5)c4s3)c2)cc1 | -2.83% (inactive)
c1ccc(-c2cc(-c3nn4c(-c5ccco5)nnc4s3)c3ccccc3n2)cc1 | 16.7% (inactive)
Cc1ccc2nc(C)cc(C(=O)OCC(=O)c3ccc(Cl)c([N+](=O)[O-])c3)c2c1 | -4.97% (inactive)
COc1ccccc1C(CCN(Cc1cccs1)C(C)=O)c1ccco1 (centres undefined) | -3.29% (inactive)
Cc1ccc(O)c(N=CC2=C(O)c3ccccc3C2=O)c1 | 7.52% (inactive)
O=C1c2c(O)cccc2Cc2cccc(O)c21 | 53.6% (active)
Cc1c(C(=O)Nc2ccc(Cl)cc2)c2ccccn2c1C(=O)c1ccc([N+](=O)[O-])cc1 | -5.31% (inactive)
CCOc1ccccc1C1C(C#N)=C(N)SC(N)=C1C#N | 1.92% (inactive)
COC(=O)c1ccc(Nc2cc(C)nc(-c3ccccc3O)n2)cc1 | 6.69% (inactive)
O=c1[nH]c(C(Cl)Cl)nc2sc3c(c12)CCN(Cc1ccccc1)C3 | 14.3% (inactive)
Cc1ccc2nc(N3CCN(S(=O)(=O)c4ccc5c(c4)OCCO5)CC3)c(C#N)cc2c1 | 14.6% (inactive)
CC[C@@H](C)CN1C(=O)N[C@@H](c2ccccc2)C(C(C)=O)=C1C | 5.08% (inactive)
Cc1ccc(C)c(N2CCN(C(=O)CSc3ccsc3[N+](=O)[O-])CC2)c1 | 12.5% (inactive)
CC1CC1C(=O)Nc1nc(-c2cccs2)c(-c2cccs2)s1 (centres undefined) | 7.18% (inactive)
COc1ccc(C2C(C#N)=C(N)SC(N)=C2C#N)cc1OC | 2.28% (inactive)
COc1ccc(N2CCN(C(=O)c3ccc4c(c3)NC(=O)C(CSCc3ccc(C)cc3)N4)CC2)cc1 (centres undefined) | 27% (inactive)
N#CC1=C(N)SC(N)=C(C#N)C1c1ccnc2ccccc12 | 46.8% (active)
Cc1cc(C(=O)CSc2nnc(-c3ccc(OC(F)F)cc3)o2)c(C)n1Cc1cccs1 | -10.5% (inactive)
N=c1c(C(=O)NCc2ccco2)cc2c(=O)n3ccccc3nc2n1Cc1ccc(Cl)cc1 | 9.28% (inactive)
COc1ccc(-c2cc(OC(=O)c3ccc(F)cc3)c3c(C)oc(C)c3c(=O)c2)cc1 | 0.02% (inactive)
Cc1ccc(C)c(NC(=O)CN(C)C(=O)c2cccc(-n3cccc3)c2)c1 | 4.94% (inactive)
O=C(CN(c1ccc(Cl)c(C(F)(F)F)c1)S(=O)(=O)c1ccccc1)N/N=C/c1cccc2c1OCCO2 | -4.47% (inactive)
CSc1nc(SCC(=O)NCc2ccco2)c2c3c(sc2n1)CN(C)CC3 | 20.1% (inactive)
COc1ccc(C2=NN(C(=O)CSc3nc(=O)n4cccc(C)c4n3)C(c3ccc(C)cc3)C2)cc1 (centres undefined) | 21.8% (inactive)
